According to ChEMBL document CHEMBL2375304, “Synthesis and anticancer activity of novel 2-pyridyl hexahyrocyclooctathieno[2,3-d]pyrimidine derivatives” (2013):

Experiments:
Type in all cases: functional
U-251 = test: Growth inhibition of human U251 cells at 10^-5 M after 48 hrs by Sulforhodamine B assay relative to control; settings: U-251, 48 h, read-out: GI
How it was run: (§1)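 Single-dose stage: compound tested at 10⁻⁵ M in the 49-cell-line panel. Cells grew 24 h at 37 °C, 5% CO₂ before drug addition. Drug stock was in DMSO at 400-fold, diluted in medium with gentamicin. After 48 h exposure, adherent cells were fixed with cold TCA (10% final) and stained with 0.4% SRB in 1% acetic acid. Dye was solubilized in 10 mM Tris, read at 515 nm. Growth percentage was taken relative to untreated control and time-zero plates.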

MOLT-4 = test: Growth inhibition of human MOLT4 cells at 10^-5 M after 48 hrs by Sulforhodamine B assay relative to control; settings: MOLT-4, 48 h, read-out: GI
How it was run: (§2)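 Single-dose primary screen at 10⁻⁵ M across 49 lines. Cells were plated 24 h beforehand, with a TCA-fixed time-zero plate, then exposed 48 h at 37 °C, 5% CO2. Cells were fixed with cold TCA, stained with SRB and read at 515 nm. Percent growth was calculated against time-zero and untreated-control absorbances.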

SN12C [1] = test: Growth inhibition of human SN12C cells at 10^-5 M after 48 hrs by Sulforhodamine B assay relative to control; settings: read-out: GI; how it was run: as §2
T47D = test: Growth inhibition of human T47D cells at 10^-5 M after 48 hrs by Sulforhodamine B assay relative to control; settings: read-out: GI; how it was run: as §1
OVCAR-4 = test: Growth inhibition of human OVCAR4 cells at 10^-5 M after 48 hrs by Sulforhodamine B assay relative to control; settings: OVCAR-4, 48 h, read-out: GI; how it was run: as §2
OVCAR-8 [2] = test: Growth inhibition of human OVCAR8 cells at 10^-5 M after 48 hrs by Sulforhodamine B assay relative to control; settings: OVCAR-8, 48 h, read-out: GI; how it was run: as §2
HCT-15 [3] = test: Growth inhibition of human HCT15 cells at 10^-5 M after 48 hrs by Sulforhodamine B assay relative to control; settings: HCT-15, 48 h, read-out: GI
How it was run: (§3)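 Single-dose screen at 10⁻⁵ M. Cells are preincubated 24 h at 37 °C in 5% CO2, then exposed to the compound, diluted from a DMSO stock into medium with gentamicin, for 48 h. Adherent cells are fixed with cold TCA (final 10%) and suspension cells with TCA (final 16%). Cells are stained with 0.4% SRB in 1% acetic acid and bound dye is read at 515 nm. Percent growth inhibition is taken against control wells and time-zero plates.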

SNB-75 = test: Growth inhibition of human SNB75 cells at 10^-5 M after 48 hrs by Sulforhodamine B assay relative to control; settings: SNB-75, 48 h, read-out: GI; how it was run: as §2
HOP-62 = test: Growth inhibition of human HOP62 cells at 10^-5 M after 48 hrs by Sulforhodamine B assay relative to control; settings: HOP-62, 48 h, read-out: GI; how it was run: as §3
CAKI-1 = test: Growth inhibition of human CAKI-1 cells at 10^-5 M after 48 hrs by Sulforhodamine B assay relative to control; settings: CAKI-1, 48 h, read-out: GI; how it was run: as §3
A498 = test: Growth inhibition of human A498 cells at 10^-5 M after 48 hrs by Sulforhodamine B assay relative to control; settings: A498, 48 h, read-out: GI; how it was run: as §3
MDA-MB-231 = test: Growth inhibition of human MDA-MB-231 cells after 48 hrs by Sulforhodamine B assay; settings: MDA-MB-231, 48 h
How it was run: (§4)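 Five-concentration SRB assay using 10-fold or ½-log serial dilutions from a DMSO stock. Exposure is 48 h at 37 °C in 5% CO2 after 24 h preincubation. TCA fixation is followed by SRB staining and a reading at 515 nm. Percentage growth is computed from time-zero, control and treated absorbances. GI50 is the concentration where [(Ti−Tz)/(C−Tz)]×100 = 50, read from the plot against log concentration.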

SK-MEL-2 = test: Growth inhibition of human SK-MEL-2 cells after 48 hrs by Sulforhodamine B assay; settings: SK-MEL-2, 48 h
How it was run: (§5)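 Cells were preincubated 24 h at 37 °C, 5% CO2, and a time-zero plate was TCA-fixed. Five concentrations were made by serial dilution from a DMSO stock (400-fold the top concentration) and incubated 48 h. Adherent cells were fixed with 10% final TCA and suspension cells with 16%. Plates were stained with 0.4% SRB and read at 515 nm. GI50 is the concentration giving 50% reduction in net protein increase versus control.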

KM12 = test: Growth inhibition of human KM12 cells after 48 hrs by Sulforhodamine B assay; settings: KM12, 48 h; how it was run: as §4
DU-145 = test: Growth inhibition of human DU145 cells after 48 hrs by Sulforhodamine B assay; settings: DU-145, 48 h; how it was run: as §4
RXF 393 = test: Growth inhibition of human RXF393 cells after 48 hrs by Sulforhodamine B assay; settings: RXF 393, 48 h; how it was run: as §5
IGROV-1 = test: Growth inhibition of human IGROV1 cells after 48 hrs by Sulforhodamine B assay; settings: IGROV-1, 48 h; how it was run: as §4
HCT-15 [4] = test: Growth inhibition of human HCT15 cells after 48 hrs by Sulforhodamine B assay; settings: HCT-15, 48 h; how it was run: as §4
SF-268 = test: Growth inhibition of human SF268 cells after 48 hrs by Sulforhodamine B assay; settings: SF-268, 48 h; how it was run: as §5
SN12C [5] = test: Growth inhibition of human SN12C cells after 48 hrs by Sulforhodamine B assay; how it was run: as §5
MCF7 = test: Growth inhibition of human MCF7 cells after 48 hrs by Sulforhodamine B assay; settings: MCF7, 48 h; how it was run: as §4
SF-539 = test: Growth inhibition of human SF539 cells after 48 hrs by Sulforhodamine B assay; settings: SF-539, 48 h; how it was run: as §5
M14 = test: Growth inhibition of human M14 cells after 48 hrs by Sulforhodamine B assay; settings: M14, 48 h; how it was run: as §4
NCI-H226 = test: Growth inhibition of human NCI-H226 cells after 48 hrs by Sulforhodamine B assay; settings: NCI-H226, 48 h; how it was run: as §5
TK-10 = test: Growth inhibition of human TK10 cells after 48 hrs by Sulforhodamine B assay; settings: TK-10, 48 h
How it was run: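 Five-concentration stage in the […]-cell-line panel, using 10-fold or ½-log serial dilutions made from a DMSO stock (400-fold). Cells were preincubated 24 h at 37 °C, then drug-exposed 48 h. A time-zero plate was fixed with TCA at dosing, adherent cells were fixed with cold TCA (10% final), and protein was stained with SRB, absorbance 515 nm. GI50 was where [(Ti−Tz)/(C−Tz)]×100 = 50, from the percent growth vs log concentration plot, expressed as log10 GI50.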

OVCAR-8 [6] = test: Growth inhibition of human OVCAR8 cells after 48 hrs by Sulforhodamine B assay; settings: OVCAR-8, 48 h; how it was run: as §5
A549 = test: Growth inhibition of human A549/ATCC cells at 10^-5 M after 48 hrs by Sulforhodamine B assay relative to control; settings: A549, 48 h, read-out: GI; how it was run: as §3

SMILES	inhibition of growth at 10 µM (U-251)	inhibition of growth at 10 µM (MOLT-4)	inhibition of growth at 10 µM (SN12C [1])	inhibition of growth at 10 µM (T47D)	inhibition of growth at 10 µM (OVCAR-4)	inhibition of growth at 10 µM (OVCAR-8 [2])	inhibition of growth at 10 µM (HCT-15 [3])	inhibition of growth at 10 µM (SNB-75)	inhibition of growth at 10 µM (HOP-62)	inhibition of growth at 10 µM (CAKI-1)	inhibition of growth at 10 µM (A498)	GI50 (MDA-MB-231)	GI50 (SK-MEL-2)	GI50 (KM12)	GI50 (DU-145)	GI50 (RXF 393)	GI50 (IGROV-1)	GI50 (HCT-15 [4])	GI50 (SF-268)	inhibition of growth at 10 µM (A549)	other results
COc1ccc(N2CCN(c3nc(-c4ccncc4)nc4sc5c(c34)CCCCCC5)CC2)cc1	15.8%	16.1%	31.8%	27%	11.1%	5.9%	17.7%	-13.7%	0.29%	28.8%	6.97%										
COc1ccc(N2CCN(c3nc(-c4ccccn4)nc4sc5c(c34)CCCCCC5)CC2)cc1												50.1 µM	18.2 µM	5.13 µM	28.2 µM	> 100 µM	5.37 µM	4.27 µM	> 100 µM		GI50 (SN12C [5]): 6.03 µM; GI50 (MCF7): 3.16 µM; GI50 (SF-539): 67.6 µM; GI50 (M14): 5.37 µM; GI50 (NCI-H226): 6.46 µM; GI50 (TK-10): > 100 µM; GI50 (OVCAR-8 [6]): 5.25 µM
c1ccc(N2CCN(c3nc(-c4ccncc4)nc4sc5c(c34)CCCCCC5)CC2)cc1	0.24%	4.82%	-12.2%	11.7%	0.34%	8.55%	2.1%	-23.8%	-5.44%	8.66%	4.79%									-0.56%	
c1ccc(N2CCN(c3nc(-c4ccccn4)nc4sc5c(c34)CCCCCC5)CC2)cc1	37.1%	47.9%	28.9%	57.6%	44%	44.5%	41.4%	9.19%	36.2%	45.9%	38.4%									68.2%	
CN1CCN(c2nc(-c3ccncc3)nc3sc4c(c23)CCCCCC4)CC1												4.27 µM	14.5 µM	13.5 µM	12.6 µM	4.07 µM	8.13 µM	11.2 µM	5.37 µM		GI50 (SN12C [5]): 5.62 µM; GI50 (MCF7): 6.61 µM; GI50 (SF-539): 8.32 µM; GI50 (M14): 5.37 µM; GI50 (NCI-H226): 10.5 µM; GI50 (TK-10): 6.76 µM; GI50 (OVCAR-8 [6]): 12.3 µM
CN1CCN(c2nc(-c3ccccn3)nc3sc4c(c23)CCCCCC4)CC1	8.31%	7.6%	3.33%	24.9%	16%	-1.5%	2.35%	14.4%	-3.13%	20%	34.8%									22.6%	
c1cc(-c2nc(N3CCOCC3)c3c4c(sc3n2)CCCCCC4)ccn1	21.9%	24.5%	19.3%	19.2%	22.7%	15.3%	20.8%	0.97%	1.14%	15.8%	33.7%									24.9%	
NNc1nc(-c2ccncc2)nc2sc3c(c12)CCCCCC3	6.15%	9.09%	4.3%	0.16%	18.7%	2.51%	7.32%	18.8%	4.03%	7.27%	18.6%									-1.81%	
c1ccc(-c2nc(N3CCOCC3)c3c4c(sc3n2)CCCCCC4)nc1												7.41 µM	7.94 µM	4.27 µM	6.92 µM	8.32 µM	3.16 µM	3.39 µM	8.91 µM		GI50 (SN12C [5]): 5.01 µM; GI50 (MCF7): 3.02 µM; GI50 (SF-539): 12.9 µM; GI50 (M14): 4.17 µM; GI50 (NCI-H226): 5.01 µM; GI50 (TK-10): 9.33 µM; GI50 (OVCAR-8 [6]): 5.13 µM
Clc1nc(-c2ccncc2)nc2sc3c(c12)CCCCCC3	-0.32%	15.6%	4.53%	6.79%	14.8%	-1.87%	0.89%	9.59%	-9.05%	-4.99%	37.2%									-3.56%	
NNc1nc(-c2ccccn2)nc2sc3c(c12)CCCCCC3												12.6 µM	14.5 µM	6.46 µM	9.55 µM	6.76 µM	4.17 µM	1.12 µM	7.24 µM		GI50 (SN12C [5]): 6.31 µM; GI50 (MCF7): 3.8 µM; GI50 (SF-539): 11 µM; GI50 (M14): 5.5 µM; GI50 (NCI-H226): 10.2 µM; GI50 (TK-10): 9.12 µM; GI50 (OVCAR-8 [6]): 4.37 µM
Clc1nc(-c2ccccn2)nc2sc3c(c12)CCCCCC3	2.82%	32.3%	15.1%	57.8%	14.3%	12.9%	15.8%	15%	13.4%	165%	-18.4%									0.18%	
O=c1[nH]c(-c2ccccn2)nc2sc3c(c12)CCCCCC3												8.71 µM	> 100 µM	4.07 µM	6.76 µM	7.41 µM	3.98 µM	2.34 µM	8.71 µM		GI50 (SN12C [5]): 6.31 µM; GI50 (MCF7): 2.45 µM; GI50 (SF-539): 7.76 µM; GI50 (M14): 4.07 µM; GI50 (NCI-H226): > 100 µM; GI50 (TK-10): > 100 µM; GI50 (OVCAR-8 [6]): 4.37 µM
